# Experimental data pooled from the literature.
# Lines come from different studies, so protocols differ.
# Target: Serine/threonine-protein kinase Sgk2 (SGK2, Homo sapiens, UniProt Q9HBY8)
# Sequence (Q9HBY8 1-367, as in one of the studies): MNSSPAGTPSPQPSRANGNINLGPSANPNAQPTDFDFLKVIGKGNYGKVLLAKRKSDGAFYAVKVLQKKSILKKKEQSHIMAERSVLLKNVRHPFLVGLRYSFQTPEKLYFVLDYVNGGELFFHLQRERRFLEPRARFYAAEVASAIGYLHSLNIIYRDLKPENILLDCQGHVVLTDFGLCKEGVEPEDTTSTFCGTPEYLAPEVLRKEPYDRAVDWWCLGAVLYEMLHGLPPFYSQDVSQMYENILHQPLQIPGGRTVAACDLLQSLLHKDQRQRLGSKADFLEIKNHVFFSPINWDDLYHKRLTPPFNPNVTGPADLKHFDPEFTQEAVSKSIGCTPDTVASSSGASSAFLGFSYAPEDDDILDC
Compound,assay,conditions,remaining binding [%]
CN(CCCC(F)(F)F)c1nccc(-c2cnn3ncccc23)n1,binding,1 µM,93
Cc1cc(C)c(-n2ccn3nc(-c4cccnc4)cc23)cc1NC(=O)c1cc(C#N)cc(S(F)(F)(F)(F)F)c1,"cell-free assay, competition with immobilised ligand",0.1 µM,100
F[C@@H]1CCN(c2nccc(-c3cnn4ncccc34)n2)C1,binding,1 µM,92
COc1ccc2c(c1)O[C@H](c1ccc(OC)c(OC)c1)C[C@@H]2NC(=O)C1(c2ccc3c(c2)OC(F)(F)O3)CC1,"cell-free assay, competition with immobilised ligand",1 µM,100
c1cnn2ncc(-c3ccnc(N4CCC45COC5)n3)c2c1,binding,1 µM,65
O=C(Nc1c[nH]nc1C(=O)NC1CCNCC1)c1cc(F)cc(F)c1,"binding, competition with immobilised ligand",1 µM,93
O=C(NCCCN1CCOCC1)c1ccc(Nc2ncc(Cl)c(-c3ccc(Cl)s3)n2)cc1,"binding, competition with immobilised ligand",1 µM,100
Cc1nc(N2CC[C@@H](O)C2)ncc1-c1cc(C(F)(F)F)cc2[nH]ncc12,"binding, competition with immobilised ligand",1 µM,88
COc1cnc(Nc2cccc(S(N)(=O)=O)c2)nc1N1CCN(c2ccccc2)CC1,"binding, competition with immobilised ligand",1 µM,82
CN(C)c1nccc(-c2cnn3ncccc23)n1,binding,1 µM,75
COc1ncc2cc3ccccc3nc2c1C#N,"cell-free assay, competition with immobilised ligand",5 µM,98
Nc1ncc2c(n1)-c1c([nH]c3ccc(C#CC4CC4)cc13)CCCC2,"binding, competition with immobilised ligand",1 µM,96
C[C@@H]1CCN(c2nccc(-c3cnn4ncccc34)n2)C1,binding,1 µM,81
COCCOc1nc(-c2ccc(Cl)nc2)nc2c1CN(C(=O)c1ncn3ccccc13)CC2,"cell-free assay, competition with immobilised ligand",0.1 µM,88
C=CC(=O)N1CCC(C(=O)NCC(=O)N2CCN(c3nc(-c4cnc(N)nc4C(F)F)nc(N4CCOCC4)n3)CC2)CC1,"binding, competition with immobilised ligand",1 µM,86
N[C@@H]1CCN(c2nccc(-c3cnn4ncccc34)n2)C1,binding,1 µM,100
COc1cnc(Nc2cccc(S(N)(=O)=O)c2)nc1N1CCN(c2ccccc2)C(=O)C1,"binding, competition with immobilised ligand",1 µM,83
O=C(c1ccc(Nc2nccc(-c3cc4ccccc4s3)n2)cc1)N1CCC(N2CCCC2)CC1,"binding, competition with immobilised ligand",1 µM,47
CC1=C(C#N)[C@@H](c2ccc3[nH]nc(C)c3c2)C(C#N)=C(c2ccc(Cl)cc2)N1,"cell-free assay, competition with immobilised ligand",1 µM,100
O=C(NCCCN1CCOCC1)c1ccc(Nc2nccc(-c3cc4ccccc4s3)n2)cc1,"binding, competition with immobilised ligand",1 µM,55
O=C(Nc1cccnn1)N1CC(C/C=C/c2cncc(Oc3ccc(C(F)(F)F)cn3)n2)C1,"cell-free assay, competition with immobilised ligand",1 µM,74
